Like-named read-outs stand apart in the source and are kept apart here. Where a SMILES comes first, the peptide text is derived from it. [ ]: non-standard residue; d: D form. The star is where a group is joined. Dmt = Cc1cc(O)cc(C)c1C[C@H](N)C(=O)O; Tic = O=C(O)[C@@H]1Cc2ccccc2CN1; NHBn = c1ccc(CN*)cc1
How the values were obtained:
[1] = biological target: T1, μ-opioid receptor (Cavia porcellus, UniProt P97266); assay: Electrically stimulated guinea-pig ileum; design: species or system guinea pigs
[2] = system: mice; assay: Tail-flick test after icv injection; format: in vivo, Swiss-Webster mice
Procedure, shortened: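 Radiant heat on the dorsal tail surface of male Swiss-Webster mice (20–25 g), with latency to tail removal timed. Baseline 2–3 sec, cutoff 8 sec. Readings start 10 min after icv test compound (5 μL saline at bregma) and repeat every 10 min.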

[3] = system: mice; assay: Behavioural observation after icv injection; format: in vivo
[4] = system: mice; assay: Hot-plate test after icv injection; format: in vivo, Swiss-Webster mice
Procedure, shortened: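 Male Swiss-Webster mice (20–25 g); test compound in saline, 5 μL icv at bregma (needle 2.3–3 mm deep), placement checked after sacrifice. Latency to jump, lick or shake hind paws on a 55 °C plate at 10 min post-injection, then every 10 min; baseline 5–10 sec, cutoff 30 sec.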

[5] = Enzymatic degradation in plasma; format: in vitro ADME; conditions: 4 h, preliminary
[6] = Enzymatic degradation in brain homogenate; format: in vitro ADME; conditions: 2 h, preliminary
[7] = biological target: T2, δ-opioid receptor (Mus musculus, UniProt P32300); assay: Electrically stimulated mouse vas deferens; conditions: MVD
[8] = biological target: T1, μ-opioid receptor; conditions: read-out: GPI IC50; μ agonism; ref Balboni et al.[5]; cited from earlier work
[9] = biological target: μ-opioid receptors (Rattus norvegicus, UniProt P33535); conditions: read-out: Receptor affinity Ki^μ; reference compounds; ref Balboni et al.[5]; cited from earlier work
[10] = biological target: δ-opioid receptors (Rattus norvegicus, UniProt P33533); conditions: ref Balboni et al.[5], cited from earlier work; for Ki: read-out: Receptor affinity Ki^δ, reference compounds
[11] = biological target: T2, δ-opioid receptor; conditions: ref Balboni et al.[5], cited from earlier work
[12] = 10 μg/mouse icv, sc naltrindole 3 mg/kg, naloxone 10 mg/kg 20 min before

Sequence of δ-opioid receptors (P33533 whole entry): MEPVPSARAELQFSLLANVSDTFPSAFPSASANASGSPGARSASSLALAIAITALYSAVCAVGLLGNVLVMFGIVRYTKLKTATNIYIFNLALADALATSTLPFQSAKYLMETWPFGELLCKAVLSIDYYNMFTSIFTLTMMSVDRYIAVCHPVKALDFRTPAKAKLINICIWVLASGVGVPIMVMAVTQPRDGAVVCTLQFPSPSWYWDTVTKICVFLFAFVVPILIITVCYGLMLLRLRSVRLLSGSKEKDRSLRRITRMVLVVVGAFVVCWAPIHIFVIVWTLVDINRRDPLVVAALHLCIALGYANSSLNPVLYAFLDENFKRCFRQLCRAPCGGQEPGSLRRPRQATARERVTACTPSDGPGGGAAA
T2 sequence (P32300 whole entry): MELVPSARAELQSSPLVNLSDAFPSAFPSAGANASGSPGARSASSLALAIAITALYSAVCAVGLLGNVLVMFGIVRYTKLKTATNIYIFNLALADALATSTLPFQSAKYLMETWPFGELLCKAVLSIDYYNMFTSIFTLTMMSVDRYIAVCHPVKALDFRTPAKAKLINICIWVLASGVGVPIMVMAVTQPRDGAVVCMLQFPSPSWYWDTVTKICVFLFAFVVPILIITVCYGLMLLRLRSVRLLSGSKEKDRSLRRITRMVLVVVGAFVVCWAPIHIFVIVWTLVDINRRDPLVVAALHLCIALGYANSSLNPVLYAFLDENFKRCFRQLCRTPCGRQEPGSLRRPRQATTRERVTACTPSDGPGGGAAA
T1 sequence (P97266 whole entry, looked up): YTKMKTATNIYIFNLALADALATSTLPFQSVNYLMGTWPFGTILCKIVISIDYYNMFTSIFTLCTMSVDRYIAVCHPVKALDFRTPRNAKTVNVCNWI
Sequence of μ-opioid receptors (P33535 whole entry): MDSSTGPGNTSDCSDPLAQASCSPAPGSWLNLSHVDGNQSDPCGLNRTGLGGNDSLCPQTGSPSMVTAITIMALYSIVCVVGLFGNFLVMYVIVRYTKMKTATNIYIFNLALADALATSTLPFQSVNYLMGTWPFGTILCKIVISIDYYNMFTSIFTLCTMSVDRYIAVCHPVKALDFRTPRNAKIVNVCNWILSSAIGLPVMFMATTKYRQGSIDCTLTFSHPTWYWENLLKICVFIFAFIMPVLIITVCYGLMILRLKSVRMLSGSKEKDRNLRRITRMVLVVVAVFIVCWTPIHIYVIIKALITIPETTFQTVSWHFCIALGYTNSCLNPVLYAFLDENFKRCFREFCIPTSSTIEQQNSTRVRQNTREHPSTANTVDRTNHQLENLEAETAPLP

## Cc1cc(O)cc(C)c1C[C@H](N)C(=O)N1Cc2ccccc2C[C@H]1C(=O)N[C@@H](CC(=O)O)C(=O)N(C)c1ccccc1 [Compound 8, H-Dmt-Tic-Asp-N(Me)-Ph]
[1]
  IC50: > 10000 nM

## Cc1cc(O)cc(C)c1C[C@H](N)C(=O)N1Cc2ccccc2C[C@H]1C(=O)N[C@H](CC(=O)O)C(=O)N(C)c1ccccc1 [Compound 9, H-Dmt-Tic-D-Asp-N(Me)-Ph]
[1]
  IC50: > 10000 nM

## Cc1cc(O)cc(C)c1C[C@H](N)C(=O)N1Cc2ccccc2C[C@H]1C(=O)N[C@@H](CC(=O)O)c1nc2ccccc2n1C [Compound 10, H-Dmt-Tic-NH-(S)CH(CH2-COOH)-Bid(N^1-Me)]
[2]; [12]
  Reversal of analgesia by naltrindole and naloxone, tail-flick test: reversed
[2]; icv injection, mice, Figure 1
  Analgesic effect, tail-flick test: dose dependent analgesic effect
[1]; GPI
  μ agonism relative to 4: 1.7 fold
[3]; highest doses
  Convulsions: convulsions
[3]; same dose
  Behavioural effects in mice: sedated, quiet, easily handled, and moving slowly if at all
[4]; [12]
  Reversal of analgesia by naltrindole and naloxone, hot-plate test: not in the hot-plate test
[4]; icv injection, mice, Figure 1
  Analgesic effect, hot-plate test: dose dependent analgesic effect
[5]
  Stability to enzymic degradation: fully stable
[6]
  Stability to enzymic degradation: fully stable

## Cc1cc(O)cc(C)c1C[C@H](N)C(=O)N1Cc2ccccc2C[C@H]1C(=O)N[C@H](CC(=O)O)c1nc2ccccc2n1C [Compound 11, H-Dmt-Tic-NH-(R)CH(CH2-COOH)-Bid(N^1-Me)]
[1]
  IC50: > 10000 nM

## Cc1cc(O)cc(C)c1C[C@H](N)C(=O)N1Cc2ccccc2C[C@H]1C(=O)N[C@@H](CC(=O)O)C(=O)NCc1ccccc1 [Compound 13, H-Dmt-Tic-Asp-NH-Bzl] (H-[Dmt]-[Tic]-Asp-NHBn)
[7]
  δ antagonist activity, lower than 2: 5 fold

## H-Dmt-Tic-Gly-NH-Bzl [Compound 2]
[8]
  IC50: 2.69 nM
[9]
  Ki: 0.16 nM
[10]
  Ki: 0.031 nM
  Selectivity Ki^μ/Ki^δ: 5
[11]; δ antagonism
  MVD pA2: 9.25

## H-Dmt-Tic-Gly-NH-Ph [Compound 1]
[8]
  IC50: 2.57 nM
[9]
  Ki: 0.16 nM
[10]
  Ki: 0.042 nM
  Selectivity Ki^μ/Ki^δ: 4
[11]; read-out: MVD IC50, δ agonism
  IC50: 3.02 nM
